Assay results from ChEMBL document CHEMBL1153798, “Substituted tetrahydroquinolines as potent allosteric inhibitors of reverse transcriptase and its key mutants” (Bioorg Med Chem Lett, 2009).

How the values were obtained:
[1] = tested on: Human immunodeficiency virus 1; test: Antiviral activity against HIV1 3B infected human MT4 cells assessed as drug level required for 95% inhibition in the presence of 50% normal human serum; format: functional
In short: (§1)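 Spread assay: MT-4 human T-lymphoid cells in RPMI 1640 with either 10% FBS or 50% NHS; CIC95 taken as the concentration blocking >95% of virus spread. Wild-type virus H9IIIB or R8 as stated per line. Geometric mean of at least two determinations, individual values within 25% of the mean.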

[2] = tested on: Human immunodeficiency virus 1; test: Antiviral activity against HIV1 3B infected human MT4 cells assessed as drug level required for 95% inhibition in the presence of 10% fetal bovine serum; format: functional; in short: as §1
[3] = Inhibition of HIV1 reverse transcriptase K103 mutant

Row | SMILES | ID95 [1] [nM] | ID95 [2] [nM] | IC50 [3] [nM] | Activity [1] [µM] | Activity [2] [nM]
1 | O=C(CSC(=O)N1CCCc2cc(Cl)cc(Cl)c21)Nc1ccccc1Cl | 406 | 125 |  |  | 
2 | N#Cc1ccc(NC(=O)CSC(=O)N2CCCc3cc(Cl)cc(Cl)c32)c(Cl)c1 | 1250 |  | 14 |  | 
3 | NS(=O)(=O)c1ccc(NC(=O)COC(=O)N2CCCc3cc(Cl)cc(Cl)c32)c(Cl)c1 |  |  | 21 | 2.5 | 187
4 | NS(=O)(=O)c1ccc(NC(=O)CCC(=O)N2CCCc3cc(Cl)cc(Cl)c32)c(Cl)c1 |  |  |  | 5 | 406
5 | Cc1cccc2c1N(C(=O)SCC(=O)Nc1ccc(S(N)(=O)=O)cc1Cl)CCC2 | 219 | 47 | 4 |  | 
6 | NS(=O)(=O)c1ccc(NC(=O)CSC(=O)N2CCCc3cc(Cl)ccc32)c(Cl)c1 | 1250 | 141 |  |  | 
7 | NS(=O)(=O)c1ccc(NC(=O)CNC(=O)N2CCCc3cc(Cl)cc(Cl)c32)c(Cl)c1 |  |  |  | >10 | 562
8 | Cc1cc(C)c(N(C)C(=O)SCC(=O)Nc2ccc(S(N)(=O)=O)cc2Cl)c(C)c1 |  |  | 9 |  | 
